Results reported in ChEMBL document CHEMBL1944509, “Methyl-monofluorination of ibuprofen selectively increases its inhibitory activity toward cyclooxygenase-1 leading to enhanced analgesic activity and reduced gastric damage in vivo” (Bioorg Med Chem Lett, 2011).
Active and inactive are the calls of the source. The calls are words filed in the database; no cut-off is given here.

Tests used:
[1] = Plasma concentration in ICR mouse at 10 mg/kg, po after 4 hrs by HPLC/MS/MS analysis; type: ADME, organism-based; design: dose 10 mg/kg, route oral
Nucleic Acid [2] = assay: Ratio of drug level in brain to plasma in ICR mouse at 10 mg/kg, po after 0.5 hrs by HPLC/MS/MS analysis; type: ADME, organism-based; design: dose 10 mg/kg, route oral
Rattus norvegicus [3] = assay: Antiinflammatory activity in Wistar albino rat assessed as inhibition of carrageenan-induced paw edema at 30 mg/kg intragastrically administered 1 hr before carrageenan challenge measured after 1 to 24 hrs post carrageenan challenge by plethysmometer; type: functional, organism-based
In short: (§1)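 Male Wistar albino rats, 140–160 g, eight per group, dosed i.g. as a suspension in 0.5% CMC; controls get 0.5% CMC only. 1 h later, 0.1 ml of 0.1% carrageenan in 0.9% NaCl is injected into the sub-plantar region of the right hind paw. Paw volume is read by plethysmometer hourly to 6 h and at 24 h. Inhibition (%) = (Vc − Vt)/Vc × 100 on mean volume increase; mean ± SEM.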

[4] = Plasma concentration in ICR mouse at 5 mg/kg, iv after 1 hr by HPLC/MS/MS analysis; type: ADME, organism-based; design: dose 5 mg/kg, route intravenous
[5] = AUC (0 to infinity) in ICR mouse at 10 mg/kg, po; type: ADME, organism-based; design: time infinity, dose 10 mg/kg, route oral; conditions: plasma
In short: (§2)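 ICR mice given drug intravenously at 5 mg/kg or orally at 10 mg/kg. Parameters are taken from the plasma concentration–time profile: AUC(0–t), AUC(0–∞), MRT, Cmax and bioavailability.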

[6] = Tmax in ICR mouse at 5 mg/kg, iv; type: ADME, organism-based; design: dose 5 mg/kg, route intravenous; conditions: in vivo
[7] = AUC (0 to t) in ICR mouse at 5 mg/kg, iv; type: ADME, organism-based; design: dose 5 mg/kg, route intravenous; conditions: plasma; in short: as §2
[8] = Drug level in ICR mouse brain at 10 mg/kg, po after 0.5 hrs by HPLC/MS/MS analysis; type: ADME, organism-based; design: dose 10 mg/kg, route oral; conditions: read-out: Drug uptake
[9] = Mean residence time (0 to infinity) in ICR mouse at 5 mg/kg, iv; type: ADME, organism-based; design: dose 5 mg/kg, route intravenous; conditions: in vivo; in short: as §2
Nucleic Acid [10] = assay: Ratio of drug level in brain to plasma in ICR mouse at 5 mg/kg, iv after 0.5 hrs by HPLC/MS/MS analysis; type: ADME, organism-based; design: dose 5 mg/kg, route intravenous
[11] = Mean residence time (0 to infinity) in ICR mouse at 10 mg/kg, po; type: ADME, organism-based; design: dose 10 mg/kg, route oral; conditions: in vivo; in short: as §2
[12] = Cmax in ICR mouse at 5 mg/kg, iv; type: ADME, organism-based; design: dose 5 mg/kg, route intravenous; conditions: in vivo; in short: as §2
[13] = Drug level in ICR mouse brain at 5 mg/kg, iv after 0.25 hrs by HPLC/MS/MS analysis; type: ADME, organism-based; design: dose 5 mg/kg, route intravenous; conditions: read-out: Drug uptake
Nucleic Acid [14] = assay: Ratio of drug level in brain to plasma in ICR mouse at 10 mg/kg, po after 1 hr by HPLC/MS/MS analysis; type: ADME, organism-based; design: dose 10 mg/kg, route oral
[15] = Plasma concentration in ICR mouse at 5 mg/kg, iv after 4 hrs by HPLC/MS/MS analysis; type: ADME, organism-based; design: dose 5 mg/kg, route intravenous
Rattus norvegicus [16] = assay: Antiinflammatory activity in Wistar albino rat assessed as inhibition of carrageenan-induced paw edema at 33.6 mg/kg, ig administered 1 hr before carrageenan challenge measured after 1 to 24 hrs post carrageenan challenge by plethysmometer; type: functional, organism-based; in short: as §1
[17] = Oral bioavailability ICR mouse at 10 mg/kg; type: ADME, organism-based; conditions: in vivo; in short: as §2
[18] = Cmax in ICR mouse at 10 mg/kg, po; type: ADME, organism-based; design: dose 10 mg/kg, route oral; conditions: in vivo; in short: as §2
[19] = Plasma concentration in ICR mouse at 5 mg/kg, iv after 0.5 hrs by HPLC/MS/MS analysis; type: ADME, organism-based; design: dose 5 mg/kg, route intravenous
[20] = Drug level in ICR mouse brain at 10 mg/kg, po after 0.25 hrs by HPLC/MS/MS analysis; type: ADME, organism-based; design: dose 10 mg/kg, route oral; conditions: read-out: Drug uptake
[21] = Plasma concentration in ICR mouse at 5 mg/kg, iv after 2 hrs by HPLC/MS/MS analysis; type: ADME, organism-based; design: dose 5 mg/kg, route intravenous
[22] = Plasma concentration in ICR mouse at 10 mg/kg, po after 0.5 hrs by HPLC/MS/MS analysis; type: ADME, organism-based; design: dose 10 mg/kg, route oral
[23] = Drug level in ICR mouse brain at 5 mg/kg, iv after 0.5 hrs by HPLC/MS/MS analysis; type: ADME, organism-based; design: dose 5 mg/kg, route intravenous; conditions: read-out: Drug uptake
[24] = Plasma concentration in ICR mouse at 10 mg/kg, po after 0.083 hrs by HPLC/MS/MS analysis; type: ADME, organism-based; design: dose 10 mg/kg, route oral
Nucleic Acid [25] = assay: Ratio of drug level in brain to plasma in ICR mouse at 5 mg/kg, iv after 2 hrs by HPLC/MS/MS analysis; type: ADME, organism-based; design: dose 5 mg/kg, route intravenous
[26] = AUC (0 to infinity) in ICR mouse at 5 mg/kg, iv; type: ADME, organism-based; design: time infinity, dose 5 mg/kg, route intravenous; conditions: plasma; in short: as §2
[27] = Plasma concentration in ICR mouse at 10 mg/kg, po after 1 hr by HPLC/MS/MS analysis; type: ADME, organism-based; design: dose 10 mg/kg, route oral
[28] = Drug level in ICR mouse brain at 5 mg/kg, iv after 0.083 hrs by HPLC/MS/MS analysis; type: ADME, organism-based; design: dose 5 mg/kg, route intravenous; conditions: read-out: Drug uptake
Nucleic Acid [29] = assay: Ratio of drug level in brain to plasma in ICR mouse at 10 mg/kg, po after 0.25 hrs by HPLC/MS/MS analysis; type: ADME, organism-based; design: dose 10 mg/kg, route oral
[30] = Drug level in ICR mouse brain at 10 mg/kg, po after 0.083 hrs by HPLC/MS/MS analysis; type: ADME, organism-based; design: dose 10 mg/kg, route oral; conditions: read-out: Drug uptake
[31] = Tmax in ICR mouse at 10 mg/kg, po; type: ADME, organism-based; design: dose 10 mg/kg, route oral; conditions: in vivo
[32] = Plasma concentration in ICR mouse at 10 mg/kg, po after 2 hrs by HPLC/MS/MS analysis; type: ADME, organism-based; design: dose 10 mg/kg, route oral
[33] = Plasma concentration in ICR mouse at 5 mg/kg, iv after 0.25 hrs by HPLC/MS/MS analysis; type: ADME, organism-based; design: dose 5 mg/kg, route intravenous
[34] = Plasma concentration in ICR mouse at 5 mg/kg, iv after 6 hrs by HPLC/MS/MS analysis; type: ADME, organism-based; design: dose 5 mg/kg, route intravenous
[35] = Drug level in ICR mouse brain at 10 mg/kg, po after 4 hrs by HPLC/MS/MS analysis; type: ADME, organism-based; design: dose 10 mg/kg, route oral; conditions: read-out: Drug uptake
Nucleic Acid [36] = assay: Ratio of drug level in brain to plasma in ICR mouse at 5 mg/kg, iv after 0.083 hrs by HPLC/MS/MS analysis; type: ADME, organism-based; design: dose 5 mg/kg, route intravenous
[37] = Drug level in ICR mouse brain at 10 mg/kg, po after 1 hr by HPLC/MS/MS analysis; type: ADME, organism-based; design: dose 10 mg/kg, route oral; conditions: read-out: Drug uptake
[38] = Drug level in ICR mouse brain at 10 mg/kg, po after 2 hrs by HPLC/MS/MS analysis; type: ADME, organism-based; design: dose 10 mg/kg, route oral; conditions: read-out: Drug uptake
[39] = AUC (0 to t) in ICR mouse at 10 mg/kg, po; type: ADME, organism-based; design: dose 10 mg/kg, route oral; conditions: plasma; in short: as §2
Nucleic Acid [40] = assay: Ratio of drug level in brain to plasma in ICR mouse at 5 mg/kg, iv after 0.25 hrs by HPLC/MS/MS analysis; type: ADME, organism-based; design: dose 5 mg/kg, route intravenous
[41] = Plasma concentration in ICR mouse at 10 mg/kg, po after 0.25 hrs by HPLC/MS/MS analysis; type: ADME, organism-based; design: dose 10 mg/kg, route oral
[42] = Plasma concentration in ICR mouse at 10 mg/kg, po after 8 hrs by HPLC/MS/MS analysis; type: ADME, organism-based; design: dose 10 mg/kg, route oral
[43] = Plasma concentration in ICR mouse at 10 mg/kg, po after 6 hrs by HPLC/MS/MS analysis; type: ADME, organism-based; design: dose 10 mg/kg, route oral
[44] = Plasma concentration in ICR mouse at 5 mg/kg, iv after 8 hrs by HPLC/MS/MS analysis; type: ADME, organism-based; design: dose 5 mg/kg, route intravenous
[45] = Drug level in ICR mouse brain at 5 mg/kg, iv after 1 hr by HPLC/MS/MS analysis; type: ADME, organism-based; design: dose 5 mg/kg, route intravenous; conditions: read-out: Drug uptake

**Q.** Which results are given for `CC(C)Cc1ccc([C@H](CF)C(=O)O)cc1`?
**A.** concentration at 4 h [1]: 792 ng/mL; BPR (Nucleic Acid [2]): 0.035 mL/g; inhibition (Rattus norvegicus [3]): Active; concentration at 1 h [4]: 6160 ng/mL; AUC(0-inf) [5]: 50200 ng·h/mL; Tmax [6]: 4.8 min; AUC(0-t) [7]: 23300 ng·h/mL; concentration at 0.5 h [8]: 950 ng/g; MRT inf [9]: 49.8 min; BPR (Nucleic Acid [10]): 0.038 mL/g; MRT inf [11]: 57 min; Cmax [12]: 31600 ng/mL; concentration at 0.25 h [13]: 759 ng/g; BPR (Nucleic Acid [14]): 0.025 mL/g; concentration at 4 h [15]: 206 ng/mL; inhibition (Rattus norvegicus [16]): Active; bioavailability [17]: 108%; Cmax [18]: 42100 ng/mL; concentration at 0.5 h [19]: 13700 ng/mL; concentration at 0.25 h [20]: 1270 ng/g; concentration at 2 h [21]: 2240 ng/mL; concentration at 0.5 h [22]: 28500 ng/mL; concentration at 0.5 h [23]: 523 ng/g; concentration at 0.083 h [24]: 41800 ng/mL; BPR (Nucleic Acid [25]): 0.032 mL/g; AUC(0-inf) [26]: 23300 ng·h/mL; concentration at 1 h [27]: 20900 ng/mL; concentration at 0.083 h [28]: 982 ng/g; BPR (Nucleic Acid [29]): 0.03 mL/g; concentration at 0.083 h [30]: 1160 ng/g; Tmax [31]: 15 min; concentration at 2 h [32]: 5310 ng/mL; concentration at 0.25 h [33]: 18000 ng/mL; concentration at 6 h [34]: 130 ng/mL; concentration at 4 h [35]: 24.7 ng/g; BPR (Nucleic Acid [36]): 0.031 mL/g; concentration at 1 h [37]: 516 ng/g; concentration at 2 h [38]: 162 ng/g; AUC(0-t) [39]: 50200 ng·h/mL; BPR (Nucleic Acid [40]): 0.042 mL/g; concentration at 0.25 h [41]: 42100 ng/mL; concentration at 8 h [42]: 42.4 ng/mL; concentration at 6 h [43]: 102 ng/mL; concentration at 8 h [44]: 45.3 ng/mL; concentration at 1 h [45]: 232 ng/g
